This sample holds only a part of the variants without activity.
B1: tRNA (parent)
chain: GUUCCGUUGGCGUAAUGGUAACGCGUCUCCCUCCUAAGGAGAAGACUGCGGGUUCGAGUCCCGUACGGAACG

Variants of: B1
Experiment: yeast fitness relative to wild type (ratio to wild type); higher = fitter; tRNA-Arg(CCU), competitive growth, 37 C, YPD
How it was run: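 Variants of the tRNA-Arg(CCU) gene, chemically synthesised with a 3% per-site mutation rate at 69 sites, were placed at the native genomic locus in Saccharomyces cerevisiae. The pooled strains were competed in YPD at 37°C for 24 hours in six parallel replicates. Gene amplicons from the start population and from each end population were read by 100-nucleotide paired-end sequencing. Darwinian fitness relative to wild type came from changes in genotype frequencies; genotypes needed ≥ 100 starting reads, and estimates < 0.5 were set to 0.5.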

**Q.** With A21C as the variant, how does the yeast fitness read?
**A.** 0.973

**Q.** Which yeast fitness does the source give for C49U C66U here?
**A.** 0.968

**Q.** With A21U G25A G68U as the variant, how does the yeast fitness read?
**A.** 0.547

**Q.** For A15C C33U C61G, which yeast fitness is on record?
**A.** ≤ 0.5

**Q.** With C27A C55U A57C C61A C62G as the variant, how does the yeast fitness read?
**A.** ≤ 0.5

**Q.** For U16A A43C C49U, which yeast fitness is on record?
**A.** 0.656

**Q.** Which yeast fitness does the source give for C4U C29U here?
**A.** 1

**Q.** With A14G G48C G50A as the variant, how does the yeast fitness read?
**A.** 0.546

**Q.** With C11U A20G U47G G58A as the variant, how does the yeast fitness read?
**A.** ≤ 0.5

**Q.** For U3A C5A C66U, which yeast fitness is on record?
**A.** ≤ 0.5

**Q.** For U13C C22G G38C A45U C49G, which yeast fitness is on record?
**A.** ≤ 0.5

**Q.** With A14C C27U A43U as the variant, how does the yeast fitness read?
**A.** ≤ 0.5

**Q.** With U7C U64G as the variant, how does the yeast fitness read?
**A.** 0.809

**Q.** Which yeast fitness does the source give for G10A A36C A45C A70U here?
**A.** ≤ 0.5

**Q.** For U16C A45C C60G, which yeast fitness is on record?
**A.** ≤ 0.5

**Q.** With A40G G52A U54G C61U as the variant, how does the yeast fitness read?
**A.** ≤ 0.5

**Q.** Which yeast fitness does the source give for G17A C24G C29G A37U here?
**A.** ≤ 0.5

**Q.** Which yeast fitness does the source give for C11A C34A G44C A70U here?
**A.** ≤ 0.5

**Q.** Which yeast fitness does the source give for C4U U19A C30G A36C C66A G68C here?
**A.** ≤ 0.5

**Q.** With A20C C49A as the variant, how does the yeast fitness read?
**A.** 0.575

**Q.** With U3C A14C A21G A37U C49A C60G as the variant, how does the yeast fitness read?
**A.** 0.629

**Q.** For C29A U32C A42U G67A, which yeast fitness is on record?
**A.** 0.522

**Q.** With C22A C62U as the variant, how does the yeast fitness read?
**A.** 0.935

**Q.** With U26A C30U U54A as the variant, how does the yeast fitness read?
**A.** ≤ 0.5

**Q.** With C5G U35A G44C C66U G67U A70G as the variant, how does the yeast fitness read?
**A.** 0.542

**Q.** With A42C G67C as the variant, how does the yeast fitness read?
**A.** 0.829

**Q.** Which yeast fitness does the source give for A15G G52C here?
**A.** 0.568

**Q.** For G18A G68A, which yeast fitness is on record?
**A.** 0.795

**Q.** With A21C C30U C31G C33U C61A as the variant, how does the yeast fitness read?
**A.** ≤ 0.5

**Q.** With G6A G48C C66U as the variant, how does the yeast fitness read?
**A.** 0.769

**Q.** Which yeast fitness does the source give for C11A A20G C62U C66A here?
**A.** ≤ 0.5

**Q.** Which yeast fitness does the source give for C5G U16C G67A here?
**A.** ≤ 0.5

**Q.** With C5A C34G U53A as the variant, how does the yeast fitness read?
**A.** ≤ 0.5

**Q.** For G6A A21G C55U G56A, which yeast fitness is on record?
**A.** ≤ 0.5

**Q.** With U19C C31U G58A as the variant, how does the yeast fitness read?
**A.** 0.715

**Q.** With U8C C27A G52A as the variant, how does the yeast fitness read?
**A.** ≤ 0.5

**Q.** Which yeast fitness does the source give for U19G C31A U35A C55G G58C here?
**A.** 0.519

**Q.** For U13G C22U A70U, which yeast fitness is on record?
**A.** 0.751

**Q.** For U8C A21G C46U C62U, which yeast fitness is on record?
**A.** 0.699

**Q.** With C11G A37C C62G C66U as the variant, how does the yeast fitness read?
**A.** ≤ 0.5

**Q.** For A21U C31A G39C C62G G68A, which yeast fitness is on record?
**A.** ≤ 0.5

**Q.** For U26A C27G C31U C46A A65C G68A, which yeast fitness is on record?
**A.** 0.626

**Q.** With U13A A20C C46U as the variant, how does the yeast fitness read?
**A.** 0.844

**Q.** With A40U G48C C55U C61G as the variant, how does the yeast fitness read?
**A.** 0.522

**Q.** With U3A C24A C27U G56C C66U as the variant, how does the yeast fitness read?
**A.** ≤ 0.5

**Q.** For C27U A45G C49G A65C, which yeast fitness is on record?
**A.** ≤ 0.5

**Q.** Which yeast fitness does the source give for G6C C24A C34U C49G G52C C55U C62G here?
**A.** ≤ 0.5

**Q.** For C55A G56C, which yeast fitness is on record?
**A.** 0.522

**Q.** Which yeast fitness does the source give for U16A C24G U47C here?
**A.** 0.536

**Q.** Which yeast fitness does the source give for U54A C55A C66G A70C here?
**A.** ≤ 0.5

**Q.** With G17C C24A U47A G67C as the variant, how does the yeast fitness read?
**A.** 0.569

**Q.** Which yeast fitness does the source give for C5A A15C A69U here?
**A.** 0.552

**Q.** Which yeast fitness does the source give for G25C G56C C61G here?
**A.** ≤ 0.5

**Q.** With C4G A15U G18C G23C C24G G56C as the variant, how does the yeast fitness read?
**A.** ≤ 0.5

**Q.** With G18C C34G A45C as the variant, how does the yeast fitness read?
**A.** ≤ 0.5

**Q.** With A15G C31A C55U as the variant, how does the yeast fitness read?
**A.** ≤ 0.5

**Q.** With C5G C24U C31A as the variant, how does the yeast fitness read?
**A.** ≤ 0.5

**Q.** With G9C A57U C62G as the variant, how does the yeast fitness read?
**A.** ≤ 0.5

**Q.** With A15C U47A G68U as the variant, how does the yeast fitness read?
**A.** 0.57

**Q.** With C4U G10A C24U C62U as the variant, how does the yeast fitness read?
**A.** 0.723

**Q.** Which yeast fitness does the source give for C4G C61G here?
**A.** 0.659

**Q.** With U16A C30A A69U as the variant, how does the yeast fitness read?
**A.** 0.979

**Q.** With C4A A57G A70U as the variant, how does the yeast fitness read?
**A.** 0.587

**Q.** Which yeast fitness does the source give for G12C C22U C27A C49U here?
**A.** ≤ 0.5

**Q.** For U32C U59G, which yeast fitness is on record?
**A.** 0.878

**Q.** Which yeast fitness does the source give for C11G U19A G25A C49U here?
**A.** ≤ 0.5

**Q.** Which yeast fitness does the source give for U16A U28C G38C G39A A70G here?
**A.** ≤ 0.5

**Q.** For U13G C29U G68C, which yeast fitness is on record?
**A.** ≤ 0.5

**Q.** For A14C C24G, which yeast fitness is on record?
**A.** 0.579

**Q.** Which yeast fitness does the source give for C5G G9C here?
**A.** 0.696

**Q.** With C4U G41C C60G as the variant, how does the yeast fitness read?
**A.** ≤ 0.5

**Q.** For G10C A14U U28A A57C, which yeast fitness is on record?
**A.** ≤ 0.5

**Q.** For C31A A69C, which yeast fitness is on record?
**A.** 0.949

**Q.** Which yeast fitness does the source give for G50C C60A here?
**A.** ≤ 0.5

**Q.** With A40G C49G U53C A57C A69U as the variant, how does the yeast fitness read?
**A.** ≤ 0.5

**Q.** For C29G C31U, which yeast fitness is on record?
**A.** 0.68

**Q.** For G10U C66U, which yeast fitness is on record?
**A.** 0.794

**Q.** With A20G A42U as the variant, how does the yeast fitness read?
**A.** 0.982

**Q.** For C11U C29G A36U C66A, which yeast fitness is on record?
**A.** ≤ 0.5

**Q.** With C11G C61A as the variant, how does the yeast fitness read?
**A.** 0.546

**Q.** For A14G C31A, which yeast fitness is on record?
**A.** 0.752

**Q.** Which yeast fitness does the source give for U13A U54C C55U C62U G68C here?
**A.** 0.686

**Q.** For G25A C49U A65G A70C, which yeast fitness is on record?
**A.** ≤ 0.5
